SKKanGAS inh – inhibitors of SKKanGAS S. pyogenes growth in kanamycin (SK-promoter or general growth effect); BacTiter-Glo, 6 h; inhibition, % at 7.5 µM; 300,000 tested, 1.3% active; AID 1662;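 active means mean replicate score, as percent of positive control median, at least 50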;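 further: strain carries kanamycin resistance gene driven by streptokinase promoter and grows in 40 µg/ml kanamycin; loss of luminescence reflects streptokinase promoter inhibition or plain growth inhibition; 0% = median of DMSO wells and 100% = positive control at its reference dose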
L major viab – reduces viability of Leishmania major promastigotes. inhibition, % at 10 µM. 200,000 tested, 9% active. resazurin fluorescence viability; in the data active means inhibition above about 50%;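 further: promastigotes grown with compound for 44 hours at 28 °C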
Beta apoptosis – beta cell apoptosis inhibition. INS-1E cytokine-induced death, ATP luminescence, 48 h; percent of positive-control rescue, neutral wells zero. protection from apoptosis, % (concentration not given with the values). 300,000 tested, 0.8% active;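 active means Every replicate reaches about 75%, or at least half do and their mean reaches it too, limit read from the data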;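 further: 0% = cytokine-treated negative control wells and 100% = positive control rescue; higher means more ATP so stronger rescue from cytokine killing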
T cruzi repl – T. cruzi replication inhibition; T. cruzi beta-gal in NIH3T3, luminescence, 90 h; inhibition, % (concentration not given with the values); 300,000 tested, 1.4% active;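 active means mean inhibition across valid replicates above about 55%, limit read from the data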;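 further: signal also drops with host cell toxicity which is not excluded here; 0% = plate median of DMSO wells and 100% = zero luminescence signal; higher percent means less beta-gal luminescence so fewer parasites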
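compound dosing = single 50 nL compound addition per well in DMSO | material = NIH/3T3 host cells with β-galactosidase reporter T. cruzi | input = 5,000 host fibroblasts per well | timing = ≥90 h infection period, 3 h prior cell attachment | read-out basis = percent inhibition of parasite-derived β-gal signal | detection = GalScreen β-gal luminescence, detergent lysis, 60 min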
Mdm2-MdmX inh – disrupts the human Mdm2-MdmX interaction. O15151+Q00987. SaOS-2 split-luciferase Mdm2/MdmX complementation, luminescence. 330,000 tested, 3% active. AID 485346. inhibition, % at 8 µM;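 active means inhibition of at least 50% at 8 µM in the primary screen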
Target sequence (O15151 whole entry, looked up): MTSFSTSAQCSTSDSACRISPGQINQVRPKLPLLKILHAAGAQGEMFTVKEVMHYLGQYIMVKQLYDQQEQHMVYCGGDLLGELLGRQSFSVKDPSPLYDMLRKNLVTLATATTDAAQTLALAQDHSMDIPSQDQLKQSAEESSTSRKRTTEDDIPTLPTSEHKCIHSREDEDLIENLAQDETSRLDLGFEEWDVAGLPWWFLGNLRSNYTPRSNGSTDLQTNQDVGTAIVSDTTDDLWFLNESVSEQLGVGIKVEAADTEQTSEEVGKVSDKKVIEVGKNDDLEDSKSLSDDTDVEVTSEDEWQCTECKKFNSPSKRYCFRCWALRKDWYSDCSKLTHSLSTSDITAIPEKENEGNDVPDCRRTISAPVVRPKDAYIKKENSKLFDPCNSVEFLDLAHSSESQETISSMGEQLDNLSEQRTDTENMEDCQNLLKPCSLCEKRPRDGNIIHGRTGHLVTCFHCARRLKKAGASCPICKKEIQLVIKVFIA
Target sequence (Q00987 whole entry, looked up): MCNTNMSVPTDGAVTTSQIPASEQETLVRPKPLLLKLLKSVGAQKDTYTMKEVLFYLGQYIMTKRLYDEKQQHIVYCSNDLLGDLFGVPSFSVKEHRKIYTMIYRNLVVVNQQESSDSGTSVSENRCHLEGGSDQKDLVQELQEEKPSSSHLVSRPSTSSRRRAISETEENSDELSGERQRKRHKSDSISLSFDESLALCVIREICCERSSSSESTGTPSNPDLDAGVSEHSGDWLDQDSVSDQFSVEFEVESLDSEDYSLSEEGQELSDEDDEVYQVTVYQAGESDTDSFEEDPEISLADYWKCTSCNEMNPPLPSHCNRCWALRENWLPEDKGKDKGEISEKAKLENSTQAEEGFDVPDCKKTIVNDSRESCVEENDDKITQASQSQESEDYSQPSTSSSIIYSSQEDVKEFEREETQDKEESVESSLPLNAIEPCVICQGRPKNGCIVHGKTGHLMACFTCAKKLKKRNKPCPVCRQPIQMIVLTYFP
CSC inhib – blocks cancer stem cells | cancer stem cell-like cells viability, luminescence | 300,000 tested, 1.1% active | AID 2717 | inhibition, % at 7.5 µM; in the data active means inhibition above about 75%; tested in HMLE shEcad cells
An asterisk follows results filed as active; . = no result shown. A selection: hits, their analogues and other compounds. The true share with any hit is near 9.4%.

SMILES | SKKanGAS inh | L major viab | Beta apoptosis | T cruzi repl | Mdm2-MdmX inh | CSC inhib
Oc1ccc(N=Nc2n[nH]c(-c3ccccc3)n2)cc1 | 3 | 12 | 1 | 8 | -90 | -2
O=C(CN(C(=O)CNS(=O)(=O)c1ccccc1)c1ccc2c(c1)OCCO2)NCc1ccco1 | -2 | -3 | -3 | -3 | -5 | -4
CCCn1c(NC(=O)C2CCN(S(=O)(=O)c3cccs3)CC2)nc2ccccc21 | 51* | 97* | 11 | 47 | 45 | 36
CCCS(=O)(=O)c1ncc(Cl)c(C(=O)Nc2ccc(S(=O)(=O)Nc3ncccn3)cc2)n1 | 1 | . | 1 | -3 | 7 | -1
O=C(COc1cccnc1[N+](=O)[O-])NCc1ccc(F)cc1 | 5 | . | 6 | 8 | 5 | 4
Clc1ccccc1Sc1ccc(-c2ccccn2)s1 | 62* | . | -6 | 1 | 19 | -1
Cn1cc(CN2CCC(O)CC2)c(-c2ccc(Oc3ccccc3)cc2)n1 | 1 | 81* | -5 | 8 | -6 | -6
Cc1ccc(CN(CC(=O)NC(C)(C)C)C(=O)CNC(=O)c2cccs2)cc1 | -2 | -3 | -5 | 0 | 14 | -6
CC(=O)c1ccc2noc(-c3cccc(C)c3)c2c1 | -3 | -6 | -4 | 3 | -23 | 5
O=[N+]([O-])c1ccc(N2CCN(C(=S)Nc3ccc(F)cc3)CC2)cc1 | -2 | -2 | 76* | -99 | 5 | 16
CCCN(CCC)CCCNC(=O)c1cc2c(=O)n(C)c3ccccc3c2n1C | -5 | 51* | 6 | 18 | 44 | 16
CC1=NC(Nc2nc(C)c3ccccc3n2)=NC(C)(C)C1 | -8 | 98* | 8 | 40 | 19 | 19
CCC(Cc1ccccc1)NS(=O)(=O)c1c(C)nc2scc(C)n2c1=O (stereo unspecified) | 3 | . | -2 | -2 | 11 | -9
CC1CCCC(C)N1C(=S)SCC(=O)O (stereo unspecified) | -17 | -3 | -4 | -11 | 33 | .
O=C(COc1ccccc1O)NNc1ccccc1 | -10 | 74* | -3 | 13 | -4 | 69
Cc1ccc(NC(=O)c2c(C(F)(F)F)nn(C)c2SCc2ccc(Cl)cc2)cc1C | 34 | 3 | 7 | 65* | 13 | 31
Cn1c(N)c(C(=O)COC(=O)C2=NNC(=O)CC2)c(=O)n(C)c1=O | -14 | . | -7 | -1 | -11 | 1
CN=c1scc(-c2ccccc2F)n1/N=C(\C)c1cccnc1 | -4 | 15 | 8 | 55* | -136 | 11
Fc1cccc(Nc2c3c(nc4ccccc24)CCC3)c1 | -4 | . | 12 | 25 | 30 | 4
Cc1ccc(NS(=O)(=O)c2ccc(OCC(=O)Nc3cccc([N+](=O)[O-])c3)c(C)c2)cc1 | 23 | 100* | -3 | 17 | 22 | 63
O=C(/C=C/c1cccs1)NC(=S)Nc1ccc(S(=O)(=O)Nc2ccccc2C(F)(F)F)cc1 | 59* | . | -7 | 8 | 6 | 43
Cc1ccc(-n2c(N)c(-c3nc4ccccc4n3C)sc2=S)cc1 | 50* | 2 | 6 | 39 | -13 | .
Oc1ccccc1CN1CCC(C(O)(c2ccccc2)c2ccccc2)CC1 | -10 | 56* | 0 | 4 | 50 | -14
Cc1nn(-c2ccccc2)c(C)c1-c1cc(C(=O)N/N=C/c2ccc(O)cc2)[nH]n1 | 9 | . | 24 | -4 | 22 | 75*
NS(=O)(=O)c1ccc(CCNCc2cc(Br)ccc2OCc2ccccc2)cc1 | 6 | 55* | 35 | -22 | 8 | -6
COc1ccccc1NC(=S)NC1CCCCCCCCCCC1 | 12 | . | 77* | 54 | 50 | 20
CCOC(=O)C1=C(C)NC(C)=C(C(=O)OCC)C1C(=O)OCC(=O)c1ccc2c(c1)OCCO2 | -6 | 65* | 4 | -9 | 16 | -9
COc1ccc2[nH]c(=O)c(CN(CC3CCCO3)C(=S)Nc3ccccc3)cc2c1 (stereo unspecified) | 28 | 40 | -2 | 16 | 12 | 6
COc1ccc(S(=O)(=O)n2cnc(C)c2)cc1 | -5 | -1 | -1 | 0 | -3 | 13

From PubChem
